Test results from ChEMBL document CHEMBL1152681, “Natural and synthetic 2'-hydroxy-chalcones and aurones: synthesis, characterization and evaluation of the antioxidant and soybean lipoxygenase inhibitory activity” (Bioorg Med Chem, 2009).

Assays:
[1] = tested on: Radical scavenging activity; assay: Antioxidant activity assessed as DPPH radical scavenging activity at 50 uM after 20 mins; format: functional
[2] = tested on: Radical scavenging activity; assay: Antioxidant activity assessed as DPPH radical scavenging activity at 50 uM after 60 mins; format: functional
[3] = tested on: Radical scavenging activity; assay: Antioxidant activity assessed as DPPH radical scavenging activity at 100 uM after 20 mins; format: functional
Procedure, shortened: (§1)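 DPPH (0.05 mM) in absolute ethanol; compounds in DMSO added to final 0.1 mM. Mixture shaken vigorously and left 20 min or 60 min. Absorbance read at 517 nm and percent activity calculated. Three replicates, averaged.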

[4] = tested on: Radical scavenging activity; assay: Antioxidant activity assessed as DPPH radical scavenging activity at 100 uM after 60 mins; format: functional; procedure, shortened: as §1
[5] = Antioxidant activity assessed as superoxide anion radical scavenging activity at 10 uM; format: functional
Procedure, shortened: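 Non-enzymatic superoxide generation from PMS/NADH/air-oxygen, measured by NBT reduction. Compounds preincubated 2 min before NADH was added. Mixture of 3 µM PMS, 78 µM NADH and 25 µM NBT in phosphate buffer pH 7.4, incubated 2 min at room temperature. Absorbance read at 560 nm against a PMS-containing blank. Caffeic acid was the standard.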

[6] = Antioxidant activity assessed as hydroxyl radical scavenging activity at 100 uM; format: functional
Procedure, shortened: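 Fe3+/ascorbic acid-generated hydroxyl radicals detected by the Nash method as formaldehyde formed from DMSO oxidation. The mixture held EDTA 0.1 mM, Fe3+ 167 µM, DMSO 33 mM, test compound 0.1 mM and ascorbic acid 10 mM in 50 mM phosphate buffer pH 7.4. Incubated 30 min at 37 °C, then stopped with CCl3COOH (17% w/v). Trolox was the standard.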

[7] = Antioxidant activity assessed as hydrogen peroxide scavenging activity by peroxyoxalate chemiluminescent method; format: functional
[8] = Antioxidant activity assessed as inhibition of AAPH-induced lipid peroxidation at 10 uM by uV spectrophotometry; format: functional
Procedure, shortened: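 Aqueous linoleic acid dispersion (16 mM, 10 µL) in 0.05 M phosphate buffer pH 7.4, prethermostated at 37 °C. Oxidation started under air with AAPH (40 mM solution, 50 µL) and run with 10 µL compound aliquots. The control contained the same DMSO level. The rate of conjugated diene hydroperoxide formation was followed by the rise in absorbance at 234 nm at 37 °C.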

[9] = Inhibition of soybean 5-lipoxygenase by UV-absorbance based enzyme assay; parameters: species or system Glycine max
Procedure, shortened: (§2)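 Soybean lipoxygenase (enzyme solution 1/9 × 10^-4 w/v in saline) incubated at room temperature with sodium linoleate and compound in DMSO, in Tris buffer pH 9. Conversion to 13-hydroperoxylinoleic acid recorded at 234 nm and compared with a standard inhibitor.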

Glycine max = assay: Inhibition of soybean 5-lipoxygenase at 100 uM by UV-absorbance based enzyme assay; procedure, shortened: as §2

Row | SMILES | IC50 [7] [µM] | IC50 [9] [µM] | inhibition (Glycine max) [%] | Activity [1] [%] | Activity [2] [%] | Activity [3] [%] | Activity [4] [%] | Activity [5] [%] | Activity [6] [%] | inhibition [8] [%]
1 | O=c1c(O)c(-c2ccc(O)c(O)c2)oc2cc(O)cc(O)c12 [QUERCETIN] | 162 | – | – | – | – | – | – | – | – | –
2 | CC1=C(/C=C/C(C)=C/C=C/C(C)=C/C=C/C=C(C)/C=C/C=C(C)/C=C/C2=C(C)CCCC2(C)C)C(C)(C)CCC1 [BETA CAROTENE] | 16.9 | – | – | – | – | – | – | – | – | –
3 | COc1cc(OC)c2c(c1)O/C(=C\c1ccc(C)cc1)C2=O | – | – | 0 | 0 | 0 | 8.5 | 29.2 | 97.4 | 100 | 72
4 | O=C(/C=C/c1ccc(Cl)cc1)c1ccccc1O | 713 | 56 | – | 0 | 0 | 0 | 40.8 | 84.2 | 100 | 74.4
5 | COCOc1cc(OCOC)c2c(c1)O/C(=C\c1ccc(OCOC)c(OCOC)c1)C2=O | – | – | 0 | – | – | – | – | – | – | –
6 | COc1cc(O)c(C(=O)/C=C/c2ccc(OC)c(OC)c2)c(OC)c1 | 88 | – | 1.6 | 0 | 0 | 12.9 | 20.8 | 86.8 | 42.2 | 73.6
7 | COc1ccccc1/C=C1\Oc2ccccc2C1=O [(Z)-2'-METHOXYAURONE] | 466 | – | 39.9 | 4.2 | 0 | 25 | 43.1 | 73.7 | 100 | 71.1
8 | COc1cccc(/C=C2\Oc3ccccc3C2=O)c1 [3'-METHOXY-AURONE] | 1990 | – | 34.9 | 11.1 | 0 | 87.9 | 83.8 | 50 | 57.8 | 62.3
9 | Cc1c(C)c2c(c(C)c1O)CCC(C)(C(=O)O)O2 (stereo unspecified) | – | – | – | – | – | – | – | – | 73.4 | 63
10 | COc1ccc(/C=C2\Oc3ccccc3C2=O)cc1 [4'-METHOXY-AURONE] | 291 | 70 | – | 13.9 | 0 | 5.1 | 23.8 | 81.6 | 76.4 | 64.6
11 | COc1cc(OC)c2c(c1)O/C(=C\c1ccc(Cl)cc1)C2=O | – | – | 7.8 | 0 | 0 | 6.3 | 20.8 | 84.2 | 91.5 | 82.9
12 | COCOc1cc(O)c(C(=O)/C=C/c2ccc(OCOC)c(OCOC)c2)c(OCOC)c1 | – | – | 14.1 | 5.6 | 0 | 42.6 | 65.4 | 50 | 100 | 77.1
13 | Cc1ccc(/C=C2\Oc3ccccc3C2=O)cc1 | 2010 | – | 32.4 | 5.6 | 29.4 | 23.9 | 49.2 | 68.4 | 84.5 | 43.1
14 | O=C1/C(=C/c2ccc(Cl)cc2)Oc2ccccc21 | 4140 | – | 26.4 | 11.1 | 10.3 | 49.3 | 76.2 | 89.5 | 0 | 46.4
15 | COc1ccc(/C=C2\Oc3ccccc3C2=O)cc1OC [3',4'-DIMETHOXY-AURONE] | 44 | – | – | – | – | – | – | 97.4 | 76.7 | 53.3
16 | COc1ccc(/C=C2\Oc3cc(OC)cc(OC)c3C2=O)cc1 [4,4',6-TRIMETHOXY-AURONE] | 1090 | 50 | – | 2.8 | 0 | 0 | 11.5 | 63.2 | 100 | 42.6
17 | COc1cc(OC)c2c(c1)O/C(=C\c1ccccc1OC)C2=O | 2400 | 100 | – | 4.2 | 0 | 1.8 | 30.8 | 55.3 | 77.9 | 87.1

The next lines start with results.

Row | IC50 [7] [µM] | IC50 [9] [µM] | inhibition (Glycine max) [%] | SMILES | Activity [1] [%] | Activity [2] [%] | Activity [3] [%] | Activity [4] [%] | Activity [5] [%] | Activity [6] [%] | inhibition [8] [%]
18 | 665 | 53 | – | COc1cc(O)c(C(=O)/C=C/c2ccc(C)cc2)c(OC)c1 | 0 | 0 | 9.6 | 24.6 | 100 | 100 | 100
19 | – | 40 | – | CC(Cc1ccc(O)c(O)c1)C(C)Cc1ccc(O)c(O)c1 (stereo unspecified) [NORDIHYDROGUAIARETIC ACID] | 84 | 83 | 81 | 83 | – | – | –
20 | 657 | 82 | – | COc1cc(O)c(C(=O)/C=C/c2ccc(Cl)cc2)c(OC)c1 | 0 | 0 | 15.1 | 46.9 | 100 | 100 | 42.7
21 | – | 600 | – | O=C(O)/C=C/c1ccc(O)c(O)c1 [CAFFEIC ACID] | – | – | – | – | 5.5 | – | –
22 | – | – | 0 | O=C1/C(=C/c2ccc(O)c(O)c2)Oc2cc(O)cc(O)c21 | – | – | 84.9 | 97.7 | – | – | 77.8
23 | 456 | – | 2.3 | COc1ccc(/C=C/C(=O)c2c(O)cc(OC)cc2OC)cc1 [FLAVOKAWAIN A] | 0 | 0 | 6.3 | 40.8 | 50 | 78.7 | 80.9
24 | 228 | 67.5 | – | COc1ccc(/C=C/C(=O)c2ccccc2O)cc1OC | 0 | 0 | 6.3 | 28.5 | 100 | 84.1 | 64.6
25 | 500 | – | 5 | COc1ccc(/C=C/C(=O)c2ccccc2O)cc1 | 0 | 0 | 0 | 40.8 | 73.7 | 100 | 61.6
26 | 503 | – | 20 | COc1cc(O)c(C(=O)/C=C/c2ccccc2OC)c(OC)c1 | 9.7 | 5.9 | 15.1 | 47.7 | 89.5 | 0 | 68.4
27 | 76 | – | 0 | O=C(/C=C/c1ccc(O)c(O)c1)c1c(O)cc(O)cc1O [3,4,2',4',6'-PENTAHYDROXYCHALCONE] | – | – | 100 | 94.9 | – | – | 0
28 | 1040 | 52.5 | – | Cc1ccc(/C=C/C(=O)c2ccccc2O)cc1 | 0 | 1.5 | 0 | 43.8 | 84.2 | 100 | 49.6
29 | 599 | 100 | – | COc1ccccc1/C=C/C(=O)c1ccccc1O | 0 | 0 | 11.8 | 57.7 | 92.1 | 100 | 43.1
30 | 940 | – | 36.4 | COc1cccc(/C=C/C(=O)c2ccccc2O)c1 | 0 | 0 | 0 | 34.6 | 97.4 | 57 | 75.8
